Reference: article PMC8647718 (Free radical biology & medicine, 2020)
Values joined by “and” are separate entries in the source; they are usually repeats but may differ in a detail not shown here. Equal entries are not always repeated.

Key:
[1] = test system: AhR; experiment: AhR-luciferase; type: cell-based, mouse; conditions: for AhR activation CQ (concentration of quadrupling): H1L6.1c3 cells, luciferase fold vs DMSO normalized to viability
[2] = test system: Nrf2; experiment: ARE-luciferase reporter assay in HepG2-ARE cells; type: cell-based; conditions: 24 h, 0–25 μM, (−) = concentration range tested did not quadruple Nrf2 activation
[3] = test system: H1L6.1c3 cells; experiment: MTT cell viability assay in H1L6.1c3 cells; conditions: for IC50: Mus musculus, read-out: AhR activation IC50 (cell viability reduced by half)
[4] = test system: HepG2-ARE cells; experiment: MTT cell viability assay in HepG2-ARE cells; type: cell-based; conditions: read-out: Nrf2 activation IC50 (cell viability reduced by half)
[5] = test system: ZO-1; experiment: ZO-1 tight junction protein level, immunoblot in HT-29 cells; type: cell-based, human; conditions: HT-29, GarD 0–25 μM, 24 h
[6] = test system: HT-29 monolayers; experiment: In vitro permeability assay of FITC-dextran through HT-29 monolayers; type: cell-based, human; conditions: HT-29 transwell, GarD 6.25 or 12.5 μM pretreatment 6 h, 100 μM tBHP 16 h
Outline: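 HT-29 cells seeded at 1.5 × 10^5 cells/cm2 on transwell inserts and differentiated; only monolayers with TEER above 200 […] were used. Test compound was added apically for 6 h, then 100 μM tBHP for 16 h. Apical 4 kDa FITC-dextran (0.5 mg mL−1 in HBSS/HEPES), HBSS basolateral. Basolateral samples at 0.5–4 h read at 485/530 nm; % of control.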

[7] = test system: HT-29 cells; experiment: tBHP-induced ROS production; type: cell-based, human
[8] = test system: occludin; experiment: Occludin tight junction protein level, immunoblot in HT-29 cells; type: cell-based, human; conditions: HT-29, GarD 0–25 μM, 24 h
[9] = test system: heme oxygenase-1 (HO-1); experiment: HO-1 protein level, immunoblot of HT-29 whole cell lysates; type: cell-based, human; conditions: GarD 0–25 μM, 24 h
Outline: (§1)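 HT-29 cells treated for 24 h with test compound, tBHQ 50 μM or FICZ 0.5 μM as references. Densities were normalised to β-actin. Mean ± SD of triplicate experiments; one-way ANOVA with Tukey test, P ≤ 0.05.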

[10] = test system: ZO-2, ZO-3, claudin-1 and claudin-4; experiment: Other TJ proteins, immunoblot in HT-29 cells; type: cell-based, human; conditions: HT-29, GarD 0–25 μM, data not shown
[11] = test system: AhR; experiment: AhR nuclear translocation, immunoblot of nuclear proteins in HT-29 cells; type: cell-based, human; conditions: HT-29, 1 h; GarD 12.5 μM, FICZ 0.5 μM
Outline: (§2)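 HT-29 cells exposed to test compound at 12.5 μM, with tBHQ 50 μM or FICZ 0.5 μM as reference activators, over a 6-h time course. Cytosolic and nuclear fractions were collected at set time points, quantified by BCA, and resolved by SDS-PAGE. Blots were probed for AhR or Nrf2, with densities normalised to β-actin or lamin A/C. At least three independent experiments; mean ± SD.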

[12] = test system: ZO-1; experiment: ZO-1 immunofluorescence microscopy in HT-29 cells; type: cell-based, human
[13] = test system: HT-29 cells; experiment: Total intracellular ROS; type: cell-based, human; conditions: HT-29, 12 h; GarD 25 μM, tBHP 25 μM (positive control)
[14] = test system: Nrf2; experiment: Nrf2 nuclear translocation, immunoblot of nuclear proteins in HT-29 cells; type: cell-based, human; conditions: HT-29, 1 h; GarD 12.5 μM, tBHQ 50 μM
Outline: as §2

[15] = test system: Nrf2; experiment: Total Nrf2 protein level, immunoblot of HT-29 whole cell lysates; type: cell-based, human; conditions: GarD 0–25 μM, 24 h
Outline: as §1

[16] = test system: AhR; experiment: AhR protein level, immunoblot of HT-29 cell lysates; type: cell-based, human; conditions: HT-29, 24 h; GarD 12.5 μM, FICZ 500 nM
Outline: as §1

[17] = test system: Cyp1a1; experiment: Cyp1a1 protein level, immunoblot of HT-29 cell lysates; type: cell-based, human; conditions: HT-29, 24 h; GarD 12.5 μM, FICZ 500 nM
Outline: as §1

[18] = test system: Nrf2; conditions: HT-29 cells, 10 μM; cited from earlier work
[19] = test system: claudin-1; experiment: tBHP oxidative stress-induced TJ disruption, claudin-1 immunoblot in HT-29 cells; type: cell-based, human; conditions: HT-29, tBHP 50 μM, 16 h
[20] = test system: ZO-1; experiment: tBHP oxidative stress-induced TJ disruption, ZO-1 immunoblot in HT-29 cells; type: cell-based, human; conditions: HT-29, tBHP 50 μM, 16 h
[21] = test system: occludin; experiment: tBHP oxidative stress-induced TJ disruption, occludin immunoblot in HT-29 cells; type: cell-based, human; conditions: HT-29, tBHP 50 μM, 16 h

CC(C)=CCc1c(O)c(CC=C(C)C)c2oc3c(O)cccc3c(=O)c2c1O [Compound 1, 8-desoxygartanin]
AhR activation CQ (concentration of quadrupling) ([1]; 24 h): 0.162 ± 0.001 µM | Nrf2 activation CQ (concentration of quadrupling) [2]: 22.19 ± 1.24 µM

CC(C)=CCc1c(O)c(CC=C(C)C)c2oc3c(O)ccc(O)c3c(=O)c2c1O [Compound 2, gartanin]
IC50 [3]: 36.5 ± 0.71 µM | IC50 [4]: 63.6 ± 1.94 µM | Nrf2 activation CQ (concentration of quadrupling) [2]: 9.4 µM and 9.43 ± 1.90 µM

COc1c(O)cc2oc3cc(O)c(CC=C(C)C)c(O)c3c(=O)c2c1CC=C(C)C [Compound 3, α-mangostin]
Nrf2 activation CQ (concentration of quadrupling) [2]: 16.25 ± 0.46 µM

COc1cc2oc3cc(O)c(OC)c(CC=C(C)C)c3c(=O)c2c(O)c1CC=C(C)C [Compound 5, β-mangostin]
CQ value relative to the rest of the compounds ([1]; AhR activation, H1L6 cells): 10–36 times higher | AhR activation CQ (concentration of quadrupling) ([1]; 24 h): 5.125 ± 0.006 µM

COc1c(O)cc2oc3cc(O)c(CC=C(C)C)c(O)c3c(=O)c2c1CCC(C)(C)O [Compound 6, garcinone D]
increase in ZO-1 protein relative to untreated controls [5]: 34–83% | tBHP induced leakage of FITC-dextran [6]: dose-dependently inhibited | suppression of tBHP-induced ROS production vs tBHP ([7]; HT-29, GarD pretreatment (0–25 μM, 6 h), dose-dependent): 25 to 68% | increase in occludin protein relative to untreated controls [8]: 22–91% | AhR activation IC50 (cell viability reduced by half) ([3]; H1L6 cells, MTT, max 100 μM, (−) = did not exhibit >50% cell toxicity at the concentration range tested): without exhibiting >50% H1L6 cell toxicity | IC50 [3]: > 100 µM | increase in HO-1 protein vs control [9]: 37% | inducing effect on other TJ proteins (ZO-2, ZO-3, claudin-1, claudin-4) [10]: no inducing effect | nuclear AhR accumulation (peak) [11]: 3.8 fold increase vs control | AhR activation CQ (concentration of quadrupling) ([1]; 24 h): 0.142 µM and 0.142 ± 0.008 µM | IC50 [4]: 38.5 ± 7.27 µM | ZO-1 intensity lost to tBHP treatment rescued ([12]; HT-29, 2-h pre-treatment GarD 12.5 μM, co-incubation with tBHP 16 h): 45% | ROS level (DCF fluorescence) relative to untreated control [13]: 2 fold | nuclear Nrf2 level [14]: 1.9 fold greater than the control | Nrf2 activation CQ (concentration of quadrupling) [2]: 8.0 µM and 8.08 ± 0.07 µM | increase in total Nrf2 protein vs control [15]: 40%

CC(C)=CCc1c(O)cc2oc3cc(O)c(O)c(CC=C(C)C)c3c(=O)c2c1O [Compound 7, γ-mangostin]
Nrf2 activation CQ (concentration of quadrupling) [2]: 14.93 ± 0.10 µM

O=Cc1c2[nH]c3ccccc3c2cc2[nH]c3ccccc3c12 [FICZ, 6-formylindolo[3,2-b] carbazole, reference compound]
increase in AhR protein [16]: 2.8 fold | increase in Cyp1a1 protein [17]: 3.5 fold | nuclear AhR accumulation (peak) [11]: 4.6 fold increase vs control | increase of luminescence signal ([1]; FICZ 500 nM, 24 h, H1L6 cells): 43 fold of control

C[S+]([O-])CCCCN=C=S (stereo not shown) [sulforaphane]
induction of Nrf2 relative to the control [18]: 200%

CC(C)(C)OO [tBHP, tert-butyl hydroperoxide, reference compound]
increase in total ROS levels relative to controls ([7]; HT-29, 2 mM tBHP, 4 h): 2 fold | reduction in claudin-1 compared to untreated controls [19]: 48% | reduction in ZO-1 compared to untreated controls [20]: 68% | ZO-1 fluorescence intensity ([12]; HT-29, tBHP 50 μM, 16 h): 45 % of the control | ROS level (DCF fluorescence) relative to untreated control [13]: 4 fold | reduction in occludin compared to untreated controls [21]: 28%

CC(C)(C)c1cc(O)ccc1O [tBHQ, tert-butyl hydroquinone, reference compound]
nuclear Nrf2 level [14]: Nuclear translocation of Nrf2 was also demonstrated
